Experimental data as given in ChEMBL document CHEMBL3085708, “Identification and profiling of 3,5-dimethyl-isoxazole-4-carboxylic acid [2-methyl-4-((2S,3'S)-2-methyl-[1,3']bipyrrolidinyl-1'-yl)phenyl] amide as histamine H(3) receptor antagonist for the treatment of depression” (Bioorg Med Chem Lett, 2013).

What was measured:
[1] = tested on: Mus musculus; experiment: Plasma clearance in OF1 mouse at 2 mg/kg, iv; type: ADME, organism-based; design: dose 2 mg/kg, route intravenous; details: in vivo
Summary of the method: (§1)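 Male OF1 mice given 2 mg/kg iv (50% 1-methyl-2-pyrrolidinone in saline, 1.0 mg/mL) and 10 mg/kg po (5% DMSO/0.5% MC/0.2% Tween80, 1.0 mg/mL); plasma and brain exposure measured; B/P ratio from iv AUC.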

[2] = Cmax in Sprague-Dawley rat brain at 10 mg/kg, po; type: ADME, organism-based; design: dose 10 mg/kg, route oral
Summary of the method: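 Oral PK at 10 mg/kg po in male OF1 mice (vehicle 5% DMSO/0.5% MC/0.2% Tween80, 1.0 mg/mL) and male Sprague-Dawley rats (vehicle 0.5% MC/0.2% Tween80, 1.0 mg/mL). Cmax and tmax taken from plasma and brain concentration–time profiles.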

[3] = target: Voltage-gated inwardly rectifying potassium channel KCNH2 (Homo sapiens, UniProt Q12809); experiment: Inhibition of human ERG current transfected in CHO cells by patch clamp assay; type: cell-based
Summary of the method: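 Whole-cell patch clamp on CHO cells, hERG current; IC50 from n = 4.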

[4] = Volume of distribution in OF1 mouse at 2 mg/kg, iv; type: ADME, organism-based; design: dose 2 mg/kg, route intravenous; details: in vivo; summary of the method: as §1
[5] = AUC (0 to infinity) in OF1 mouse brain at 2 mg/kg, iv; type: ADME, organism-based; design: time infinity, dose 2 mg/kg, route intravenous
Summary of the method: (§2)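 Single-dose PK; male OF1 mice and male Sprague-Dawley rats, 2 mg/kg iv and 10 mg/kg po. Mouse vehicles: iv 50% 1-methyl-2-pyrrolidinone in saline (1.0 mg/mL); po 5% DMSO/0.5% MC/0.2% Tween80 (1.0 mg/mL). Rat vehicles: iv saline (0.5 mg/mL); po 0.5% MC/0.2% Tween80 (1.0 mg/mL). Plasma and brain exposure read as AUC0-∞ and t1/2.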

[6] = Tmax in Sprague-Dawley rat plasma at 10 mg/kg, po; type: ADME, organism-based; design: dose 10 mg/kg, route oral
Summary of the method: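 Male Sprague-Dawley rats dosed 2 mg/kg iv in saline (0.5 mg/mL) and 10 mg/kg po in 0.5% MC/0.2% Tween80 (1.0 mg/mL); plasma and brain concentrations followed.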

[7] = Elimination half life in Sprague-Dawley rat plasma at 10 mg/kg, po; type: ADME, organism-based; design: dose 10 mg/kg, route oral; details: read-out: beta t1/2 (converted); summary of the method: as §2
[8] = AUC (0 to infinity) in OF1 mouse plasma at 10 mg/kg, po; type: ADME, organism-based; design: time infinity, dose 10 mg/kg, route oral; summary of the method: as §2
[9] = Drug metabolism in rat plasma at 100 ng/ml after 4 hrs; type: ADME, cell-free; details: read-out: Drug metabolism
Summary of the method: (§3)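 Compound spiked into blank plasma of human, mouse, rat, rabbit, macaque and dog at 100 ng/ml, then incubated in a 37 °C water bath for up to 4 h; percent metabolized reported.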

[10] = tested on: Mus musculus; experiment: Toxicity in mouse assessed as effect on behavioral activity at 10 to 30 mg/kg, po by Irwin test; type: organism-based; design: dose 10-30 mg/kg, route oral; details: in vivo
Summary of the method: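 Irwin exploratory general behaviour study in male mice; single oral doses of 0, 10 and 30 mg/kg; behavioural, neurologic and autonomic effects observed.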

[11] = Solubility of the compound in form of crystalline free base in gastrointestinal tract simulated media; type: physicochemical
[12] = target: Cytochrome P450 3A4 (Homo sapiens, UniProt P08684); experiment: Inhibition of CYP3A4 (unknown origin) after 4 hrs; type: ADME
[13] = Therapeutic index, ratio for toxicity in mouse to ratio for antidepression-like activity in rat; details: in vivo, read-out: TI
[14] = Elimination half life in Sprague-Dawley rat brain at 2 mg/kg, iv; type: ADME, organism-based; design: dose 2 mg/kg, route intravenous; details: read-out: beta t1/2 (converted); summary of the method: as §2
[15] = AUC (0 to infinity) in Sprague-Dawley rat brain at 2 mg/kg, iv; type: ADME, organism-based; design: time infinity, dose 2 mg/kg, route intravenous; summary of the method: as §2
[16] = Drug metabolism in dog plasma at 100 ng/ml after 4 hrs; type: ADME, cell-free, Canis lupus familiaris; details: read-out: Drug metabolism; summary of the method: as §3
[17] = tested on: Heart; experiment: Toxicity in guinea pig heart assessed as effect on coronary pressure at 0.1 to 30 uM; type: tissue-based, Cavia porcellus
[18] = Ratio of AUC (0 to infinity) in brain to plasma in OF1 mouse at 2 mg/kg, iv; type: ADME, organism-based; design: dose 2 mg/kg, route intravenous; details: brain and plasma, read-out: Ratio AUC
[19] = tested on: Mus musculus; experiment: Toxicity in mouse assessed as effect on social interaction at 30 mg/kg, po; type: organism-based; design: dose 30 mg/kg, route oral; details: in vivo
Summary of the method: (§4)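 Acute oral group toxicity in mice: behavioural side effects scored (social interaction, motility, preconvulsant signs, convulsions, tremor) after single po doses of 30 and 100 mg/kg.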

[20] = Drug metabolism in human liver microsomes; type: ADME; details: read-out: Drug metabolism
[21] = tested on: Mus musculus; experiment: Toxicity in mouse assessed as effect on convulsion at 30 mg/kg, po; type: organism-based; design: dose 30 mg/kg, route oral; details: in vivo; summary of the method: as §4
[22] = Drug metabolism in rabbit liver microsomes; type: ADME, Oryctolagus cuniculus, Microsome; details: read-out: Drug metabolism
[23] = target: Sigma non-opioid intracellular receptor 1 (Homo sapiens) (UniProt Q99720); experiment: Inhibition of sigma-1 receptor (unknown origin) at 10 uM relative to control
[24] = target: Histamine H3 receptor (Homo sapiens, UniProt Q9Y5N1); experiment: Displacement of [3H]-methylhistamine from human histamine H3 receptor transfected in human 293 cells after 1 hr by scintillation counting analysis; type: cell-based
[25] = Drug metabolism in mouse plasma at 100 ng/ml after 4 hrs; type: ADME, cell-free; details: read-out: Drug metabolism; summary of the method: as §3
[26] = Mutagenic activity in micronucleus (unknown origin) at 5 to 950 ug/mL in absence of human liver microsomes; type: toxicity
Summary of the method: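 In vitro micronucleus test; concentrations 5 to 950 µg/mL, run with and without metabolic activation by human liver microsomes.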

[27] = Ratio of AUC (0 to infinity) in brain to plasma in Sprague-Dawley rat at 2 mg/kg, iv; type: ADME, organism-based; design: dose 2 mg/kg, route intravenous; details: brain and plasma, read-out: Ratio AUC
[28] = Tmax in OF1 mouse plasma at 10 mg/kg, po; type: ADME, organism-based; design: dose 10 mg/kg, route oral; summary of the method: as §1
[29] = tested on: Mus musculus; experiment: Toxicity in mouse assessed as effect on motility at 30 mg/kg, po; type: organism-based; design: dose 30 mg/kg, route oral; details: in vivo; summary of the method: as §4
[30] = tested on: Rattus norvegicus; experiment: Antidepression-like activity in po dosed rat assessed as decrease in immobility time by forced swimming test; type: functional
Summary of the method: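 Rat forced-swim test, immobility time as read-out. Test agent given po in MC/0.6% + H2O at 1, 3 and 10 mg/kg; imipramine reference at 60 mg/kg po.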

Cytochrome P450 3A4, sequence (P08684 whole entry): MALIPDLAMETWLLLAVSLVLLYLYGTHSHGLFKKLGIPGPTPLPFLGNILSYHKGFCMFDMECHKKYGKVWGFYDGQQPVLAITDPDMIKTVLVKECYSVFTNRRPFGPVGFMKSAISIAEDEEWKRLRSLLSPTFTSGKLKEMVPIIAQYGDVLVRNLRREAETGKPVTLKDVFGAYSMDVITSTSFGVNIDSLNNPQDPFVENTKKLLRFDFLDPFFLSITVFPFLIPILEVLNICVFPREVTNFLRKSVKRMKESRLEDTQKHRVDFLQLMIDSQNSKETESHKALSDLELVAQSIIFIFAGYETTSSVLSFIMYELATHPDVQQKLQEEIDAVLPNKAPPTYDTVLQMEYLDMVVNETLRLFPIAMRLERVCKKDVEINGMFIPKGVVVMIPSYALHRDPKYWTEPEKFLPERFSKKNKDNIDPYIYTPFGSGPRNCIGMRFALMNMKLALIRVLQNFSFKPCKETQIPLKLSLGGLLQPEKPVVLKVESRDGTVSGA
Sigma non-opioid intracellular receptor 1 (Homo sapiens), sequence (Q99720 whole entry): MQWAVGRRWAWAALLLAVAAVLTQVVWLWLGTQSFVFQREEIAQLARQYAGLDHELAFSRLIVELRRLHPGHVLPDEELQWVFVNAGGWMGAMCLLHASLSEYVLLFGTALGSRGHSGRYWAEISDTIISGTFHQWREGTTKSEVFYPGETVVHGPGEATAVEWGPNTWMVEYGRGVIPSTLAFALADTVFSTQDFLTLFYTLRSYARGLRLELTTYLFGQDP
Voltage-gated inwardly rectifying potassium channel KCNH2, sequence (Q12809 whole entry): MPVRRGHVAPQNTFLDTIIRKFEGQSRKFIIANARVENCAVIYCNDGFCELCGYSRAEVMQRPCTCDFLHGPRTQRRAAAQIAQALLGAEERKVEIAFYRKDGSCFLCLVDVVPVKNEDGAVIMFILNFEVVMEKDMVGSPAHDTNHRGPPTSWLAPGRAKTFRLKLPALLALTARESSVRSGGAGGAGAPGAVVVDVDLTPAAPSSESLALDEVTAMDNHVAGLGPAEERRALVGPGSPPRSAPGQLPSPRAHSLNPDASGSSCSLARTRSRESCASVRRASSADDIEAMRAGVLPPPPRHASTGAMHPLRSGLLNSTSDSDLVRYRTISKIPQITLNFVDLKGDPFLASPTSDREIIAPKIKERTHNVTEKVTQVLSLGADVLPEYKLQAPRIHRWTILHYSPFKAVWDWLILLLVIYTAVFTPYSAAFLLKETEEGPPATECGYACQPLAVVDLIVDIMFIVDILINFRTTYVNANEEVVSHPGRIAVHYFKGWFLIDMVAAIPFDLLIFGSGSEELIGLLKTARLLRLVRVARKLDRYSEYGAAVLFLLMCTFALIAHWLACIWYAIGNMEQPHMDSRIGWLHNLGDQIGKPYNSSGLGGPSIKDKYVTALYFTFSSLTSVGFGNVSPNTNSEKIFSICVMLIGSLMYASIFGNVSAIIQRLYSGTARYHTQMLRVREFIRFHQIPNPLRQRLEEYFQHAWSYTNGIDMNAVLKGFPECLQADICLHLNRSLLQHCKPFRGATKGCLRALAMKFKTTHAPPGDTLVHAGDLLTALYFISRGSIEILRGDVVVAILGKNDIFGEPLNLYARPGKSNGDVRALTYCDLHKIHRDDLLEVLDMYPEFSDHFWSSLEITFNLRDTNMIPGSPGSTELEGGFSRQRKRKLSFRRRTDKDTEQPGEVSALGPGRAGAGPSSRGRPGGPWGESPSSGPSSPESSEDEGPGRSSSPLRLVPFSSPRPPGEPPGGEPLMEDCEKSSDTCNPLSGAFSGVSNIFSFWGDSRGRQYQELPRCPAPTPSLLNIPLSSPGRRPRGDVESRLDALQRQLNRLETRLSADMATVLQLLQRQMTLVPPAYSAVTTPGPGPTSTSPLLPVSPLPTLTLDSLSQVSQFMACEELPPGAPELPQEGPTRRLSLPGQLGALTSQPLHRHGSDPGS
Histamine H3 receptor, sequence (Q9Y5N1 whole entry): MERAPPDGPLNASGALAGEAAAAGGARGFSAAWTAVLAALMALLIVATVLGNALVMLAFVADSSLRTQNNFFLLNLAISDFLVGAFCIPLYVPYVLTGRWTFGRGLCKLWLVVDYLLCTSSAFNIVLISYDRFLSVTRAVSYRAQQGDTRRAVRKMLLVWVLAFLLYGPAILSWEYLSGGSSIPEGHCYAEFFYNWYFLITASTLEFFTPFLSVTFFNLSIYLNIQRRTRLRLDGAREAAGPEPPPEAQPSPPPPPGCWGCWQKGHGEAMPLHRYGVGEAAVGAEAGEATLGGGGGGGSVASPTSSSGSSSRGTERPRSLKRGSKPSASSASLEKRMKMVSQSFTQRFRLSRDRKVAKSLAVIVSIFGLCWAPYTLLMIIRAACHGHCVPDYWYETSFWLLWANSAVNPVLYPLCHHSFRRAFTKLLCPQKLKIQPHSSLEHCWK

## Cc1cc(N2CC[C@H](N3CCC[C@@H]3C)C2)ccc1NC(=O)c1c(C)noc1C
[1]
  clearance: 50 mL/min/kg
[2]
  Cmax: 599 ng/mL
[3]
  IC50: 37 µM
[4]
  Vd: 1.7 L/kg
[5]
  AUC(0-inf): 1100 ng·h/mL
[6]
  Tmax: 0.5 h
[7]
  half-life: 7.8 h
[8]
  AUC(0-inf): 1900 ng·h/mL
[9]
  metabolised at 4 h, 100 ng/ml: < 5%
[10]
  Activity: Non-toxic
[11]
  solubility: > 2000 µg/mL
[12]
  IC50: > 100 µM
[13]
  selectivity ratio: 3
[14]
  half-life: 1.8 h
[15]
  AUC(0-inf): 1200 ng·h/mL
[16]
  metabolised at 4 h, 100 ng/ml: < 5%
[17]
  Activity: Non-toxic
[18]
  Kp: 1.6
[19]
  Activity: Non-toxic
[20]
  metabolised: < 5%
[21]
  Activity: Non-toxic
[22]
  metabolised: < 5%
[23]
  inhibition: 73%
[24]
  Ki: 0.0001 µM
[25]
  metabolised at 4 h, 100 ng/ml: < 5%
[26]
  Activity: Non-toxic
[27]
  Kp: 1.1
[28]
  Tmax: 0.17 h
[29]
  Activity: Non-toxic
[30]
  Activity: Dose-dependent effect
[30]; read-out: MED
  minimal effective dose: 10 mg/kg
